Consider 13 compounds from PMC11750580 (Toxicology Reports, 2024).

A value given as a limit tells only on which side of the number the result lay.

One data set deals with CYP1A genes. The conditions noted are these: HepaRG cells; cited from earlier work.
The target of data set [1] is T1, human aryl hydrocarbon receptor (AhR) (Homo sapiens, UniProt P35869).
T1 sequence (P35869 11-848): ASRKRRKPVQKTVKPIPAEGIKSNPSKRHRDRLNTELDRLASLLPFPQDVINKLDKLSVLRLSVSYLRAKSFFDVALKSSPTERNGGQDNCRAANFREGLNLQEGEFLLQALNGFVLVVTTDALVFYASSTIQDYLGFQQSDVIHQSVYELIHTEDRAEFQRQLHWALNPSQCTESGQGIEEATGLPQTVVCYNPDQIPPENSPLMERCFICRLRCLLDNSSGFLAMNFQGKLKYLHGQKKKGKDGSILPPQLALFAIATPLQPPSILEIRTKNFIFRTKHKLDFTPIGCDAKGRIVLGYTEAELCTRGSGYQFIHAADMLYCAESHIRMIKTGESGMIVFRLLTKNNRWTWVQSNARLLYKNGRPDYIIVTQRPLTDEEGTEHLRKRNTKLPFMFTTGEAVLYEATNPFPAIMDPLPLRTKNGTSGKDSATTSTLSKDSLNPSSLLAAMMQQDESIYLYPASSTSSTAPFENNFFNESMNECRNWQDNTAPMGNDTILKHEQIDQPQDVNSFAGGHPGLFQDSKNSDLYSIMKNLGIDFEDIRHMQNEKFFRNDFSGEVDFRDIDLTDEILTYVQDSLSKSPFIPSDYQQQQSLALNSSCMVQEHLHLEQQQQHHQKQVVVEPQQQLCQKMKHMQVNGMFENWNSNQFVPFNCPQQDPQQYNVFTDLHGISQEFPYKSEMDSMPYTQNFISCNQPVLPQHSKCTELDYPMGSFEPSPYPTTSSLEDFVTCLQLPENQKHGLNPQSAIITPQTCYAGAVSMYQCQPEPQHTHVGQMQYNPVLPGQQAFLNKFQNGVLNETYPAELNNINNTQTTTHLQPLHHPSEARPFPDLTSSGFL
The conditions noted are these: HepG2-AhR Lucia cells.

The target in data set [2] is T1, human aryl hydrocarbon receptor (AhR). Description: cell-based.
The next data set can be described thus: MTT cytotoxicity, T47D. The format is cell-based. The conditions noted are these: human, T47D cells.
A further data set can be described thus: MTT cytotoxicity, MSC. Type of data set: cell-based, human. The conditions noted are these: human, adipose-derived mesenchymal stem cells (MSC).
A further data set is described as follows: MTT cytotoxicity, MRC-5. Type of data set: cell-based. The conditions noted are these: human, MRC-5 cells.
In data set [3] the test system is Caco-2 cells. Description: Cell proliferation and migration. Type of data set: cell-based, human. The conditions noted are these: for proliferation speed compared to control (100 %): Caco-2, 1 µM, 24 h; for effect on cell proliferation rate vs media control: Caco-2, 10 µM, p < 0.05; for effect on growth and proliferation vs media control: Caco-2, any tested concentration (0.1, 1, 10 µM). The gist of the method: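 Cells were seeded at 100,000 cells/mL in 48-well plates and grown to 90–100 % confluence. Each monolayer was scratched with a pipette tip. Medium was then replaced with exposure medium containing 0.1, 1 or 10 µM test compound; cytochalasin D (1 mM) was the positive control. Wells were imaged by automated phase-contrast microscopy every 30 min for 24 h. Read-outs were cell-free area (mm2) and proliferation rate relative to media control (n = 8–16; one-way ANOVA, Dunnett's).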

Another data set can be described thus: MTT cytotoxicity, Caco-2. The format is cell-based. Particulars: human, Caco-2 cells.
Another data set in a line: MTT cytotoxicity, HepG2. The format is cell-based. Particulars: human, HepG2 cells.
A short description of the next data set: MTT cytotoxicity, HepaRG. Type of data set: cell-based, human. The conditions noted are these: human, HepaRG cells (differentiated).
The test system of another data set is goats. The conditions noted are these: oral, 0.16 g/kg body weight, within 4–24 h; cited from earlier work.
Data set [4] has as its system Caco-2 cells. The conditions noted are these: cited from earlier work.
Data set [5] relates to Caco-2 cells. The conditions noted are these: Caco-2, 500–1000 µM, 72-hour exposure; ref Tomii et al. 31; cited from earlier work.
A further data set has as its system MCF-7 cells. The conditions noted are these: MCF-7, 100 µM; cited from earlier work.
Data set [6] has as its system adipose-derived mesenchymal stem cells (MSC). Briefly: MTT cytotoxicity, MSC. Type of data set: cell-based, human. The conditions noted are these: MSC, 24 h exposure, MTT, average ± SD.
The test system of a further data set is V79 379 A cells. The conditions noted are these: 0.1 mM, 2-hour exposure; cited from earlier work.
In a further data set the test system is MRC-5 cells. Particulars: MRC-5, 30 µg/mL, exposure duration not specified; ref Yap et al. 52; cited from earlier work.
A further data set relates to HepaRG cells. Description: MTT cytotoxicity, HepaRG. The format is cell-based, human. The conditions noted are these: HepaRG, 24 h exposure, MTT, average ± SD.
Data set [7] is described as follows: Indole derivatives quantification in cell media. Particulars: after 24 h of incubation. The format is physicochemical. The gist of the method:
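Test compounds in cell media were measured by reversed-phase HPLC with fluorescence detection on a C18 column (2.2 µm, 150 × 2.1 mm) at 30 °C. A binary gradient ran from 50 mM KH2PO4 (pH 3.3) to that buffer/acetonitrile 700:300. Excitation was 270 nm and emission 350 nm. Compounds were identified by co-chromatography with authentic standards and quantified by peak area.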

Data set [8] deals with V79–4 Chinese hamster fibroblasts. Particulars: V79–4, 300 µM; cited from earlier work.

As for `Cn1ccc2ccccc21` [1-MI], in the data set with CYP1A genes, the “induction of CYP1A genes, % of the level of TCDD” value was “about 50%”.

As to `Cc1c[nH]c2ccccc12` [3-MI, 3-methylindole], the AhR agonist character result in data set [1] is reported as “partial agonists”. The compound also registered an EC50 in [2] of 1.4 µM. The concentration for a half-maximal effect (EC50) at 24 h in the data set “MTT cytotoxicity, T47D” was more than 100 µM; in the data set “MTT cytotoxicity, MSC”, 0.33 ± 0.1 µM; in “MTT cytotoxicity, MRC-5” it was 21.9 ± 8.06 µM; in “MTT cytotoxicity, Caco-2” it was more than 100 µM; in the data set “MTT cytotoxicity, HepG2”, more than 100 µM; in “MTT cytotoxicity, HepaRG” it was 66.4 ± 21.8 µM. In the data set with Caco-2 cells [3] (Caco-2, 0.1 µM), the “effect on cell proliferation vs media control” value is reported as “significant decrease in proliferation”. Moreover, in the data set with Caco-2 cells [3], the “proliferation speed compared to control (100 %)” value is reported as 68.2 ± 7.4%. The “effect on cell proliferation rate vs media control” value in the data set with Caco-2 cells [3] was “significant reduction in cell proliferation rates”. Also, in the data set on CYP1A genes, the “induction of CYP1A genes, % of the level of TCDD” value is listed as “about 50%”. In addition, in the data set with goats, the pulmonary toxicity findings entry was “severe pulmonary edema, denuded bronchioles, and necrotic alveolar cells”.

In the case of `Cc1cccc2[nH]ccc12` [4-MI], the “induction of CYP1A gene expression” value with CYP1A genes was “comparable to TCDD”.

With `Cc1ccc2cc[nH]c2c1` [6-MI], the “induction of CYP1A gene expression” value in the data set with CYP1A genes was “comparable to TCDD”.

On to `O=c1cc(-c2ccccc2)oc2ccc3ccccc3c12` [BNF, β-naphthoflavone, reference compound], for which the AhR agonist character result in data set [1] is listed as “partial agonists”.

As for `c1ccc2c(c1)cc1ccc3cccc4ccc2c1c34` [BaP, benzo[a]pyrene, reference compound], in data set [1], the AhR agonist character entry is listed as “partial agonists”.

As to `O=Cc1c[nH]c2ccccc12` [I3A, indole-3-aldehyde], the AhR agonist character entry in data set [1] is listed as “strong agonists”. In [2], this compound displayed a half-maximal effective concentration (EC50) of 0.04 µM. Further, the half-maximal effective concentration (EC50) at 24 h in “MTT cytotoxicity, T47D” is more than 100 µM; in the data set “MTT cytotoxicity, MSC”, 1.87 ± 0.83 µM; in the data set “MTT cytotoxicity, MRC-5”, 49.8 ± 14.5 µM; in “MTT cytotoxicity, Caco-2”, more than 100 µM; in the data set “MTT cytotoxicity, HepG2”, more than 100 µM; in the data set “MTT cytotoxicity, HepaRG” it was 1.98 ± 0.73 µM. In addition, the “reduction in cell viability” value with Caco-2 cells [4] (Caco-2, 160 µM, ref Liu et al. 30) is on record as 89.6%. Also, in the data set on Caco-2 cells [3], the “proliferation speed compared to control (100 %)” value is on record as 71.3 ± 5.1%. The “effect on cell proliferation rate vs media control” value with Caco-2 cells [3] is recorded as “significant reduction in cell proliferation rates”.

As for `O=C(O)c1c[nH]c2ccccc12` [I3CA, indole-3-carboxylic acid], in [1], the AhR agonist character entry is given as “strong agonists”. This compound registered a half-maximal effective concentration (EC50) in data set [2] of 0.88 µM. Further, the half-maximal effective concentration (EC50) at 24 h in the data set “MTT cytotoxicity, T47D” was more than 100 µM; in the data set “MTT cytotoxicity, MSC” it was 0.64 ± 0.31 µM; in the data set “MTT cytotoxicity, MRC-5”, 0.52 ± 0.08 µM; in the data set “MTT cytotoxicity, Caco-2”, more than 100 µM; in “MTT cytotoxicity, HepG2”, more than 100 µM; in the data set “MTT cytotoxicity, HepaRG”, 53 ± 12.1 µM. Moreover, in the data set on Caco-2 cells [3], the “effect on cell proliferation rate vs media control” value was “significant reduction in cell proliferation rates”.

With `O=C(O)Cc1c[nH]c2ccccc12` [IAA, indole-3-acetic acid], the EC50 at 24 h in the data set “MTT cytotoxicity, T47D” is 1.68 ± 0.46 µM; in the data set “MTT cytotoxicity, MSC”, more than 100 µM; in “MTT cytotoxicity, MRC-5”, 2.55 ± 1.95 µM; in “MTT cytotoxicity, Caco-2” it was 0.52 ± 0.12 µM; in “MTT cytotoxicity, HepG2” it was more than 100 µM; in “MTT cytotoxicity, HepaRG”, 2.21 ± 0.32 µM. For the same compound, the “effect on cell count and cytotoxicity (LDH assay)” value in the data set with Caco-2 cells [5] is “reduced Caco-2 cell count without causing cytotoxicity”. In the data set on MCF-7 cells, the cytotoxicity entry is “did not show cytotoxicity”. Further, the “Cytotoxic evaluation (EC50)” value in [6] was “did not show toxicity”. In addition, the cytotoxic response result in the data set with V79 379 A cells is “did not show a cytotoxic response”. In addition, the “effect on growth and proliferation vs media control” value in the data set on Caco-2 cells [3] is given as “no significant differences”. In addition, the cytotoxic effects entry in the data set with MRC-5 cells is reported as “no cytotoxic effects”.

As for `O=C(O)CCc1c[nH]c2ccccc12` [IPA, indole-3-propionic acid], the AhR agonist character result in data set [1] is “strong agonists”. Also, it took 0.11 µM to reach a half-maximal effect in data set [2] (EC50). For the same compound, the EC50 at 24 h is 2.02 ± 0.13 µM in the data set “MTT cytotoxicity, T47D”; 0.4 ± 0.14 µM in “MTT cytotoxicity, MSC”; 0.91 ± 0.1 µM in the data set “MTT cytotoxicity, MRC-5”; more than 100 µM in the data set “MTT cytotoxicity, Caco-2”; more than 100 µM in “MTT cytotoxicity, HepG2”; more than 100 µM in “MTT cytotoxicity, HepaRG”. Further, in the data set with Caco-2 cells [3], the “effect on growth and proliferation vs media control” value is reported as “no significant differences”. The “Cytotoxic evaluation (EC50)” value in the data set with HepaRG cells was “no sensitivity”.

For `c1ccc2[nH]ccc2c1` [Indole, indole], the AhR agonist character result in [1] is “weak AhR ligand”. Further, the EC50 in data set [2] worked out at 32.1 µM. The concentration giving a half-maximal response (EC50) at 24 h in “MTT cytotoxicity, T47D” was more than 100 µM; in “MTT cytotoxicity, MSC”, more than 100 µM; in “MTT cytotoxicity, MRC-5”, more than 100 µM; in the data set “MTT cytotoxicity, Caco-2” it was more than 100 µM; in the data set “MTT cytotoxicity, HepG2”, more than 100 µM; in the data set “MTT cytotoxicity, HepaRG”, more than 100 µM. Moreover, the “recovery rate in cell media (actual vs nominal concentration)” value in data set [7] was “exceeding 100%”. In addition, the “concentration inducing toxic effects” value in the data set with Caco-2 cells [4] (Caco-2) was 5000 µM. Further, the “effect on cell proliferation rate vs media control” value in the data set with Caco-2 cells [3] is listed as “significant reduction in cell proliferation rates”.

As to `Clc1cc2c(cc1Cl)Oc1cc(Cl)c(Cl)cc1O2` [TCDD, 2,3,7,8-tetrachlorodibenzo-p-dioxin, reference compound], in [2], the EC50 is 0.0003 to 0.0023 µM.

Regarding `O=Cc1ccc2cc[nH]c2c1` [indole-6-carboxaldehyde], the toxicity result in data set [8] is “no toxicity”.

The term EC50 denotes the concentration at which the effect is half-maximal. Read a high EC50 as a need for much substance.
